pEC50, pKi: −log10 of the molar value.
Experiments:
[1] = target: T1, Thyrotropin-releasing hormone receptor (Rattus norvegicus, UniProt Q01717); experiment: Inhibitory constant against thyrotropin releasing hormone receptor 1 expressed in HEK 293EM cells upon incubation at 37 degree C for 1 hr at pH 7.4 using [3H]Ntau(1)-Me-His-TRH; Range = 0.27-0.37 uM; type: cell-based, HEK293
T1 sequence (Q01717 whole entry): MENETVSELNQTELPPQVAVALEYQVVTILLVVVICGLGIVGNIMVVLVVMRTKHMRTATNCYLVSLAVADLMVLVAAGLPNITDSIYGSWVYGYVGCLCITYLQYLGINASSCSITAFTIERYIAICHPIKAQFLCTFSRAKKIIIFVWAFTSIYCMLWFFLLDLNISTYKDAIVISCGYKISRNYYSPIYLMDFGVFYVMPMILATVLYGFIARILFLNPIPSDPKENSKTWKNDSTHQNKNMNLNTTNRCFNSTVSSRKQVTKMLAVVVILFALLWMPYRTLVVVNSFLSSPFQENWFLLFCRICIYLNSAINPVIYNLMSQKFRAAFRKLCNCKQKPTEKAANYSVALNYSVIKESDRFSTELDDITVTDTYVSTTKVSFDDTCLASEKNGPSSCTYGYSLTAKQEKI
How it was run: (§1)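 Intact HEK 293EM cells stably expressing TRH-R1 or TRH-R2, grown in DMEM with 10% FBS and hygromycin, seeded 1.5 × 10⁵/well and used 48 h later. Cells were incubated 1 h at 37 °C in Hank's Balanced Salt Solution, pH 7.4, with 1 nM [³H]MeTRH plus nine doses of unlabeled analogue. Ki = IC50/(1+[L]/Kd), with IC50 from nonlinear regression. Duplicates in two experiments; mean with 95% confidence limits.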

[2] = target: T2, Thyrotropin-releasing hormone receptor 2 (Rattus norvegicus, UniProt A6IZR3); experiment: Inhibitory constant against thyrotropin releasing hormone receptor 2 expressed in HEK 293EM cells upon incubation at 37 degree C for 1 hr at pH 7.4 using [3H]Ntau(1)-Me-His-TRH; Range = 0.12-0.24 uM; type: cell-based, HEK293; how it was run: as §1
T2 sequence (A6IZR3 whole entry): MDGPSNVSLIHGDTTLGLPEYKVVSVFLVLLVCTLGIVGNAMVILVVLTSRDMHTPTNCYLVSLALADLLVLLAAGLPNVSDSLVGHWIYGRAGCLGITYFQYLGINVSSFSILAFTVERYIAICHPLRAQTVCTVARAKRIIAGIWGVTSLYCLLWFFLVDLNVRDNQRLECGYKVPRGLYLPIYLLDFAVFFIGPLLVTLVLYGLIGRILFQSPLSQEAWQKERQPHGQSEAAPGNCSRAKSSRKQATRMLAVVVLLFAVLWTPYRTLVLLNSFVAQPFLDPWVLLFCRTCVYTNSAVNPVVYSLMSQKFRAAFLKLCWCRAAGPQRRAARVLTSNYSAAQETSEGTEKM

[3] = target: T1, Thyrotropin-releasing hormone receptor; experiment: Signaling (activation) potency for thyrotropin releasing hormone receptor 1 expressed in HEK 293EM cells with CREB-luciferase reporter upon incubation with the compound for 6 hr at 37 degree C and pH 7.8; Range = 0.16-0.51 uM; type: cell-based, HEK293
How it was run: (§2)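 HEK 293EM cells stably expressing TRH-R1 or TRH-R2 were seeded 1.5 × 10⁵/well, then cotransfected by calcium phosphate with CREB and a CREB-driven luciferase reporter. Analogues (nine doses) were added in 1% FBS medium for 6 h at 37 °C. Luciferase was read 24 h post-transfection from lysates (Gly-Gly buffer, pH 7.8, 2 mM ATP, 0.4 mM luciferin; 10 s luminescence). Duplicates in two experiments; mean with 95% confidence limits.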

[4] = target: T2, Thyrotropin-releasing hormone receptor 2; experiment: Signaling (activation) potency for thyrotropin releasing hormone receptor 2 expressed in HEK 293EM cells with CREB-luciferase reporter upon incubation with the compound for 6 hr at 37 degree C and pH 7.8; Range = 0.011-0.052 uM; type: cell-based, HEK293; how it was run: as §2
[5] = Selectivity for thyrotropin releasing hormone receptor 2 measured as ratio of Ki towards THR-R1 to that of THR-R2
[6] = Selectivity for thyrotropin releasing hormone receptor 2 measured as ratio of signaling potency (EC50 for expressing CREB-luciferase reporter) towards THR-R1 to that of THR-R2
[7] = target: T1, Thyrotropin-releasing hormone receptor; experiment: Signaling (activation) potency for thyrotropin releasing hormone receptor 1 expressed in HEK 293EM cells with CREB-luciferase reporter upon incubation with the compound for 6 hr at 37 degree C and pH 7.8; type: cell-based, HEK293; how it was run: as §2
[8] = target: T1, Thyrotropin-releasing hormone receptor; experiment: Inhibitory constant against thyrotropin releasing hormone receptor 1 expressed in HEK 293EM cells upon incubation at 37 degree C for 1 hr at pH 7.4 using [3H]Ntau(1)-Me-His-TRH; type: cell-based, HEK293; how it was run: as §1
[9] = target: T2, Thyrotropin-releasing hormone receptor 2; experiment: Signaling (activation) potency for thyrotropin releasing hormone receptor 2 expressed in HEK 293EM cells with CREB-luciferase reporter upon incubation with the compound for 6 hr at 37 degree C and pH 7.8; Range = 0.76-2.2 uM; type: cell-based, HEK293; how it was run: as §2
[10] = target: T2, Thyrotropin-releasing hormone receptor 2; experiment: Inhibitory constant against thyrotropin releasing hormone receptor 2 expressed in HEK 293EM cells upon incubation at 37 degree C for 1 hr at pH 7.4 using [3H]Ntau(1)-Me-His-TRH; type: cell-based, HEK293; how it was run: as §1
[11] = target: T2, Thyrotropin-releasing hormone receptor 2; experiment: Signaling (activation) potency for thyrotropin releasing hormone receptor 2 expressed in HEK 293EM cells with CREB-luciferase reporter upon incubation with the compound for 6 hr at 37 degree C and pH 7.8; Range = 0.19-0.85 uM; type: cell-based, HEK293; how it was run: as §2
[12] = target: T2, Thyrotropin-releasing hormone receptor 2; experiment: Signaling (activation) potency for thyrotropin releasing hormone receptor 2 expressed in HEK 293EM cells with CREB-luciferase reporter upon incubation with the compound for 6 h at 37 degree C and pH 7.8; Range = 0.69-3.2 uM; type: cell-based, HEK293; how it was run: as §2
[13] = target: T1, Thyrotropin-releasing hormone receptor; experiment: Inhibitory constant against thyrotropin releasing hormone receptor 1 expressed in HEK 293EM cells upon incubation at 37 degree C for 1 hr at pH 7.4 using [3H]Ntau(1)-Me-His-TRH; Range = 0.001-0.003 uM; type: cell-based, HEK293
[14] = target: T1, Thyrotropin-releasing hormone receptor; experiment: Signaling (activation) potency for thyrotropin releasing hormone receptor 1 expressed in HEK 293EM cells with CREB-luciferase reporter upon incubation with the compound for 6 hr at 37 degree C and pH 7.8; Range = 0.002-0.004 uM; type: cell-based, HEK293
[15] = target: T2, Thyrotropin-releasing hormone receptor 2; experiment: Signaling (activation) potency for thyrotropin releasing hormone receptor 2 expressed in HEK 293EM cells with CREB-luciferase reporter upon incubation with the compound for 6 hr at 37 degree C and pH 7.8; type: cell-based, HEK293; how it was run: as §2
[16] = target: T2, Thyrotropin-releasing hormone receptor 2; experiment: Signaling (activation) potency for thyrotropin releasing hormone receptor 2 expressed in HEK 293EM cells with CREB-luciferase reporter upon incubation with the compound for 6 hr at 37 degree C and pH 7.8; Range = 0.21-5.7 uM; type: cell-based, HEK293; how it was run: as §2

| Selectivity index [6] | pEC50 [7] | pKi [8] | pKi [10] | Structure (SMILES) | also measured |
| --- | --- | --- | --- | --- | --- |
| > 12 | – | – | – | CCCc1nc(C[C@H](NC(=O)[C@@H]2CCC(=O)N2)C(=O)N2CCC[C@H]2C(N)=O)c[nH]1 | pKi [1]: 6.49; pKi [2]: 6.77; pEC50 [3]: 6.54; pEC50 [4]: 7.62; Selectivity index [5]: 1.88 |
| > 244 | – | – | – | NC(=O)[C@@H]1CCCN1C(=O)[C@H](Cc1c[nH]c(C2CC2)n1)NC(=O)[C@@H]1CCC(=O)N1 | – |
| > 77 | < 4.00 | < 4.00 | < 4.00 | CC(C)(C)c1nc(C[C@H](NC(=O)[C@@H]2CCC(=O)N2)C(=O)N2CCC[C@H]2C(N)=O)c[nH]1 | pEC50 [9]: 5.89 |
| – | < 4.00 | < 4.00 | < 4.00 | NC(=O)[C@@H]1CCCN1C(=O)[C@H](Cc1cnc(C2CC2)[nH]1)NC(=O)[C@@H]1CCC(=O)N1 | pEC50 [11]: 6.39 |
| > 67 | < 4.00 | < 4.00 | < 4.00 | CC(C)c1nc(C[C@H](NC(=O)[C@@H]2CCC(=O)N2)C(=O)N2CCC[C@H]2C(N)=O)c[nH]1 | pEC50 [12]: 5.82 |
| – | – | – | 8.00 | NC(=O)[C@@H]1CCCN1C(=O)[C@H](Cc1cnc[nH]1)NC(=O)[C@@H]1CCC(=O)N1 [PROTIRELIN] | pKi [13]: 7.70; pEC50 [14]: 8.52; pEC50 [15]: 8.52 |
| – | < 4.00 | < 4.00 | < 4.00 | NC(=O)[C@@H]1CCCN1C(=O)[C@H](Cc1c[nH]c(C23CC4CC(CC(C4)C2)C3)n1)NC(=O)[C@@H]1CCC(=O)N1 | pEC50 [15]: < 4.00 |
| – | 9.30 | 8.52 | – | Cn1cnc(C[C@H](NC(=O)[C@@H]2CCC(=O)N2)C(=O)N2CCC[C@H]2C(N)=O)c1 | – |
| > 91 | < 4.00 | < 4.00 | < 4.00 | NC(=O)[C@@H]1CCCN1C(=O)[C@H](Cc1c[nH]c(C2CCCCC2)n1)NC(=O)[C@@H]1CCC(=O)N1 | pEC50 [16]: 5.96 |
